Measurements as given in ChEMBL document CHEMBL1131121, “Inactivation of S-adenosyl-L-homocysteine hydrolase and antiviral activity with 5',5',6',6'-tetradehydro-6'-deoxy-6'-halohomoadenosine analogues (4'-haloacetylene analogues derived from adenosine)” (J Med Chem, 1998).
≈ marks a conversion by molar mass, not a printed value.

Assays:
[1] = tested on: E6SM; assay: Minimum inhibitory concentration (MIC) required to elicit a microscopically visible alteration of cell morphology in E6SM cells; format: functional; details: Homo sapiens
[2] = tested on: E6SM; assay: concentration required to inhibit HSV-1(KOS)-induced cytopathicity by 50% in E6SM cells; format: functional, cell-based; details: Homo sapiens
Outline: (§1)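 Assay measured inhibition of virus-induced cytopathicity in confluent E6SM, HeLa or Vero monolayers. Cells were inoculated with 100 CCID50 of virus for 1 h adsorption, then unbound virus was removed. Cultures were incubated with serial compound concentrations (400, 200, 100 … µg/mL). Cytopathicity was scored once virus control cultures reached complete CPE, and the 50% effective concentration was derived.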

[3] = tested on: E6SM; assay: concentration required to inhibit HSV-1/TK (B2006) or VMW1837-induced cytopathicity by 50% in E6SM cells; format: functional, cell-based; details: Homo sapiens; outline: as §1
[4] = tested on: E6SM; assay: concentration required to inhibit HSV-2(G)-induced cytopathicity by 50% in E6SM cells; format: functional, cell-based; details: Homo sapiens; outline: as §1
[5] = tested on: E6SM; assay: concentration required to inhibit VSV-induced cytopathicity by 50% in E6SM cells; format: functional, cell-based; details: Homo sapiens; outline: as §1
[6] = tested on: E6SM; assay: concentration required to inhibit vaccinia virus-induced cytopathicity by 50% in E6SM cells; format: functional, cell-based; details: Homo sapiens; outline: as §1
[7] = tested on: HeLa; assay: concentration required to inhibit RSV-induced cytopathicity by 50% in HeLa cells; format: functional, cell-based; details: Homo sapiens; outline: as §1
[8] = tested on: HeLa; assay: concentration required to inhibit VSV-induced cytopathicity by 50% in HeLa cells; format: functional, cell-based; details: Homo sapiens; outline: as §1
[9] = tested on: HeLa; assay: Minimum inhibitory concentration (MIC) required to elicit a microscopically visible alteration of cell morphology in HeLa cells; format: functional; details: Homo sapiens
[10] = biological target: T1, Adenosylhomocysteinase (Homo sapiens, UniProt P23526); assay: Effect on the S-adenosyl-homocysteine hydrolase activity; format: functional
Outline: (§2)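 Recombinant human placental AdoHcy hydrolase was exposed to 100 µM inhibitor in buffer A (50 mM potassium phosphate, pH 7.2, 1 mM EDTA) at 37 °C for 20 min. Residual activity was measured in the synthetic direction with 1 mM Ado plus 5 mM Hcy for 5 min at 37 °C. The reaction was stopped with HClO4 and AdoHcy quantified by C18 reverse-phase HPLC.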
Target sequence in this assay (P23526 2-432 limits assumed): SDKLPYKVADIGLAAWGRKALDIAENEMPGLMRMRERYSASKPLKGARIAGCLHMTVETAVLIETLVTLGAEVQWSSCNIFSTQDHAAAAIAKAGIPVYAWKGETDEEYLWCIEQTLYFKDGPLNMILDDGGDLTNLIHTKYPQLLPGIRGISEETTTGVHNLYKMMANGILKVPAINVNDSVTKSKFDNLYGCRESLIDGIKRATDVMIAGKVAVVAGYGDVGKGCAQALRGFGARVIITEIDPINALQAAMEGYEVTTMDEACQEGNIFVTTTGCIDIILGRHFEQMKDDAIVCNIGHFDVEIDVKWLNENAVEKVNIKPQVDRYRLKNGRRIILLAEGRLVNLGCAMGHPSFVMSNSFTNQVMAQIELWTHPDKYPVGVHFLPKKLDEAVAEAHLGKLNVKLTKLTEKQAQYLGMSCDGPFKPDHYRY

[11] = biological target: T1, Adenosylhomocysteinase; assay: (§3) Kinetic constant calculated from the pseudo-first-order rate constant(k app) for S-adenosyl-homocysteine hydrolase inactivation
Outline: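 Recombinant human placental AdoHcy hydrolase (25 nM) preincubated with 0–100 µM inhibitor in buffer A (50 mM potassium phosphate, pH 7.2, 1 mM EDTA) at 37 °C for 0–5 min. Residual activity then measured in the synthetic direction (Ado 1 mM, Hcy 5 mM, 37 °C, 5 min; AdoHcy by reverse-phase HPLC). k_app taken from log remaining activity vs time; k2 and Ki from Kitz–Wilson analysis.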
Target sequence in this assay (P23526 whole entry): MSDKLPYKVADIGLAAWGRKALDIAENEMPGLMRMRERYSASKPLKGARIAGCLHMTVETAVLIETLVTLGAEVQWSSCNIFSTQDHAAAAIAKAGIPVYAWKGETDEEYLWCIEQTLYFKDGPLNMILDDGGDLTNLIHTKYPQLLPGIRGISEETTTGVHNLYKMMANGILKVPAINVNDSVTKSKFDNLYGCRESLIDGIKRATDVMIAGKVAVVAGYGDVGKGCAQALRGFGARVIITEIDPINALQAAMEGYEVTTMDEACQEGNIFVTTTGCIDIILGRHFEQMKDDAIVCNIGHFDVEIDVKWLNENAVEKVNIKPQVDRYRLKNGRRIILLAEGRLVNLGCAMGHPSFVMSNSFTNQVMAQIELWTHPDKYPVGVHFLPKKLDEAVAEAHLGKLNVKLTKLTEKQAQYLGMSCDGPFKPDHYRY

[12] = biological target: T1, Adenosylhomocysteinase; assay: (§4) Enzyme-mediated release of Adenine(Ade) from the compound
Outline: (§5)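 AdoHcy hydrolase (10 µM) was incubated with 100 µM compound in buffer A at 37 °C for 20 min. At each time point the reaction was stopped with 5 M HClO4 and adenine measured by HPLC. The peak identity was confirmed by co-injection with authentic adenine and by CI/NH3 mass spectrometry.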
Target sequence in this assay (P23526 2-432 limits assumed): as the sequence (P23526 2-432 limits assumed) above

[13] = biological target: T1, Adenosylhomocysteinase; assay: Enzyme-mediated release of halide ions from the compound; format: functional
Outline: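 Enzyme (10 µM) was incubated with 100 µM compound in buffer A at 37 °C for 20 min and the filtrate collected through a 3000 Mr cutoff device. Cl⁻ and Br⁻ were measured by anion-exchange HPLC with conductivity detection (1.5 mM p-hydroxybenzoic acid/2% methanol, pH 8.5). I⁻ was measured by C18 ion-pair HPLC at 260 nm. All ions were quantified against standard curves.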
Target sequence in this assay (P23526 2-432 limits assumed): as above

[14] = biological target: T1, Adenosylhomocysteinase; assay: as §3; remark: listed apart in the source
Outline: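 For time-dependent inactivation, enzyme (25 nM) was incubated with various inhibitor concentrations in buffer A at 37 °C for 0–5 min, then residual synthetic-direction activity was assayed by HPLC. k_app was taken from the log(remaining activity) versus time plot. k2 and Ki were derived from k_app and [I] by the Kitz–Wilson method.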
Target sequence in this assay (P23526 2-432 limits assumed): as above

[15] = biological target: T1, Adenosylhomocysteinase; assay: NADH content of the enzyme (percentage of total coenzyme) from the compound; format: functional
Outline: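 AdoHcy hydrolase (10 µM) in buffer A was incubated with 100 µM compound at 37 °C for 20 min. Conversion of enzyme-bound NAD⁺ to NADH was followed by UV absorbance at 340 nm and quantified against a standard curve. Values are given as % of total coenzyme.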
Target sequence in this assay (P23526 2-432 limits assumed): as above

[16] = tested on: Vero; assay: concentration required to inhibit Coxsackie virus B4-induced cytopathicity by 50% in Vero cells; format: functional, cell-based; details: Chlorocebus sabaeus; outline: as §1
[17] = tested on: Vero; assay: concentration required to inhibit Punta Toro virus-induced cytopathicity by 50% in Vero cells; format: functional, cell-based; details: Chlorocebus sabaeus; outline: as §1
[18] = tested on: Vero; assay: concentration required to inhibit Sindbis virus -induced cytopathicity by 50% in Vero cells; format: functional, cell-based; details: Chlorocebus sabaeus; outline: as §1
[19] = tested on: Vero; assay: concentration required to inhibit parainfluenza-3 virus-induced cytopathicity by 50% in Vero cells; format: functional, cell-based; details: Chlorocebus sabaeus; outline: as §1
[20] = tested on: Vero; assay: concentration required to inhibit reovirus-1-induced cytopathicity by 50% in Vero cells; format: functional, cell-based; details: Chlorocebus sabaeus; outline: as §1
[21] = tested on: Vero; assay: Minimum inhibitory concentration (MIC) required to elicit a microscopically visible alteration of cell morphology in Vero cells; format: functional; details: Chlorocebus sabaeus
[22] = biological target: T1, Adenosylhomocysteinase; assay: Inhibition of S-adenosyl-homocysteine hydrolase at 01 uM concentration was determined from enzyme activity remaining
Outline: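 Recombinant human placental AdoHcy hydrolase (25 nM) was preincubated with 0–100 µM inhibitor in buffer A (50 mM potassium phosphate, pH 7.2, 1 mM EDTA) at 37 °C for 20 min. Remaining activity was assayed as AdoHcy formed from 1 mM Ado and 5 mM Hcy (5 min, 37 °C), then HClO4 quench and C18 HPLC. Results are given as % activity remaining.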
Target sequence in this assay (P23526 2-432 limits assumed): as above

[23] = biological target: T1, Adenosylhomocysteinase; assay: Inhibition of S-adenosyl-homocysteine hydrolase at 100 uM concentration was determined from enzyme activity remaining; details: values are per cent of control; outline: as §2
[24] = tested on: HeLa; assay: concentration required to inhibit Coxsackie virus B4-induced cytopathicity by 50% in HeLa cells; format: functional, cell-based; details: Homo sapiens; outline: as §1
[25] = biological target: T1, Adenosylhomocysteinase; assay: Inhibition of S-adenosyl-homocysteine hydrolase at 10 uM concentration was determined from enzyme activity remaining; values are per cent of control
[26] = biological target: T1, Adenosylhomocysteinase; assay: Inhibition of S-adenosyl-homocysteine hydrolase at 0.1 uM concentration was determined from enzyme activity remaining; values are per cent of control
[27] = biological target: T1, Adenosylhomocysteinase; assay: Inhibition of S-adenosyl-homocysteine hydrolase at 100 uM concentration; outline: as §2
[28] = biological target: T1, Adenosylhomocysteinase; assay: as §4; format: functional; outline: as §5
[29] = biological target: T1, Adenosylhomocysteinase; assay: Inhibition of S-adenosyl-homocysteine hydrolase at 1 uM concentration was determined from enzyme activity remaining; values are per cent of control
[30] = biological target: T1, Adenosylhomocysteinase; assay: Inhibition of S-adenosyl-homocysteine hydrolase at 100 uM concentration was determined from S-adenosylhomocysteine hydrolase activity remaining; details: values are per cent of control; outline: as §2
[31] = tested on: Vero; assay: concentration required to inhibit reovirus-1 induced cytopathicity by 50% in Vero cells; format: functional, cell-based; details: Chlorocebus sabaeus; outline: as §1

SMILES | MIC [1] | EC50 [2] | EC50 [3] | EC50 [4] | EC50 [5] | EC50 [6] | EC50 [7] | EC50 [8] | MIC [9] | Activity [10] | Ki [11] | Release [13] | k2 [14] | EC50 [16] | EC50 [17] | EC50 [18] | EC50 [19] | EC50 [20] | MIC [21] | EC50 [24] | further results
Nc1ncnc2c1ncn2C1O[C@H](C#CCl)[C@@H](O)[C@H]1O (some centres not stated) | > 340 µM | > 140 µM | > 140 µM | > 140 µM | 70 µM | 140 µM | > 140 µM | > 140 µM | > 340 µM | 47% | 1.7 µM | 28% | 0.48 min⁻¹ | > 35 µM | > 35 µM | > 35 µM | > 35 µM | > 35 µM | > 140 µM | > 140 µM | Release [12]: 18%; Total coenzyme [15]: 53%; inhibition [22]: 64%; residual activity [23]: 55%; residual activity [25]: 58.9%; residual activity [26]: 89.3%
Nc1ncnc2c1ncn2C1O[C@H](C#CI)[C@@H](O)[C@H]1O (some centres not stated) | 26 µM (≈ 10.1 µg/mL) | > 10 µM | > 10 µM | > 10 µM | 0.08 µM | 0.26 µM | > 260 µM | 260 µM | > 1040 µM | 1.4% | 1.1 µM | 0% | 0.095 min⁻¹ | > 104 µM | > 104 µM | > 104 µM | 2.6 µM | > 0.78 µM | > 180 µM | > 260 µM | inhibition [27]: < 2%; Release [28]: 5.7%; Total coenzyme [15]: 96%; residual activity [29]: 44.6%; residual activity [25]: 8.8%; residual activity [26]: 80%
Nc1ncnc2c1ncn2C1O[C@H](C#CBr)[C@@H](O)[C@H]1O (some centres not stated) | > 300 µM | > 120 µM | > 120 µM | > 120 µM | 6 µM | 6 µM | 210 µM | 45 µM | > 300 µM | 49% | 3.8 µM | 70% | 0.49 min⁻¹ | > 30 µM | > 30 µM | > 30 µM | 6 µM | 3 µM | > 120 µM | > 300 µM | residual activity [30]: 56%; Release [28]: 28%; Total coenzyme [15]: 49%; residual activity [29]: 73.2%; residual activity [25]: 62.9%; residual activity [26]: 91%
NC(=O)c1ncn([C@@H]2O[C@H](CO)[C@@H](O)[C@H]2O)n1 [RIBAVIRIN] | > 1600 µM | 960 µM | 128 µM | 960 µM | 192 µM | 192 µM | – | 192 µM | > 1600 µM | – | – | – | – | > 1600 µM | 64 µM | 64 µM | 64 µM | 64 µM | > 1600 µM | 320 µM | –
NC1=NC(CCCO)N(CCCO)c2[nH]cnc21 (configuration not stated) | – | – | – | – | – | – | – | 400 µM | > 2000 µM | – | – | – | – | > 2000 µM | > 2000 µM | > 2000 µM | 1200 µM | – | > 1600 µM | > 2000 µM | EC50 [31]: 240 µM
